In ChEMBL document CHEMBL5131498, “Synthesis and biological evaluation of orally active prodrugs and analogs of para-aminosalicylic acid (PAS)” (Eur J Med Chem, 2022):
≈ marks a conversion by molar mass, not a printed value.

Experiments:
Assay type in all cases: functional
[1] = tested on: Mycobacterium tuberculosis; assay: Antimycobacterial activity against PAS resistant Mycobacterium tuberculosis H37Rv harboring R49W mutant assessed as inhibition of bacterial growth measured after 2 weeks by microbroth dilution method
How it was run: (§1)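 Diluted 1000-fold into 96-well plates with 2-fold serial compound dilutions and incubated at 37 °C for 2 weeks. Growth scored by mirror at 1 and 2 weeks. MIC is the lowest concentration completely inhibiting growth; tested in duplicate. DMSO, isoniazid and linezolid served as controls.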

[2] = tested on: Mycobacterium tuberculosis; assay: Antimycobacterial activity against multidrug resistant Mycobacterium tuberculosis H37Rv assessed as inhibition of bacterial growth measured after 2 weeks by microbroth dilution method; conditions: 336 h; how it was run: as §1
[3] = tested on: Mycobacterium tuberculosis; assay: Antimycobacterial activity against PAS resistant Mycobacterium tuberculosis H37Rv harboring E153A mutant assessed as inhibition of bacterial growth measured after 2 weeks by microbroth dilution method; how it was run: as §1
[4] = tested on: Mycobacterium tuberculosis; assay: Antimycobacterial activity against extensively drug resistant Mycobacterium tuberculosis H37Rv assessed as inhibition of bacterial growth measured after 2 weeks by microbroth dilution method; conditions: 336 h; how it was run: as §1
[5] = tested on: Mycobacterium tuberculosis; assay: Antimycobacterial activity against PAS resistant Mycobacterium tuberculosis H37Rv harboring S150G mutant assessed as inhibition of bacterial growth measured after 2 weeks by microbroth dilution method; how it was run: as §1

Compound	MIC90 [1]	MIC90 [2] [µM]	MIC90 [3]	MIC90 [4] [µM]	MIC90 [5]
NNC(=O)c1ccncc1 [ISONIAZID]	0.3 µM (≈ 0.0411 µg/mL)	0.4 (≈ 0.0549 µg/mL)	0.3 µM (≈ 0.0411 µg/mL)	6.3 (≈ 0.864 µg/mL)	0.3 µM (≈ 0.0411 µg/mL)
Nc1ccc(C(=O)O)c(O)c1 [AMINOSALICYLIC ACID]	12.5 µM (≈ 1.91 µg/mL)	0.2 (≈ 0.0306 µg/mL)	12.5 µM (≈ 1.91 µg/mL)	≥ 50	12.5 µM (≈ 1.91 µg/mL)
Nc1cc(O)c(C(=O)O)cc1F	>=50 uM	6.3 (≈ 1.08 µg/mL)	>=50 uM	≥ 50	>=50 uM
CC(=O)NC[C@H]1CN(c2ccc(N3CCOCC3)c(F)c2)C(=O)O1 [LINEZOLID]	1.9 µM (≈ 0.641 µg/mL)	0.8 (≈ 0.27 µg/mL)	1.9 µM (≈ 0.641 µg/mL)	0.9 (≈ 0.304 µg/mL)	1.9 µM (≈ 0.641 µg/mL)
